Measured values from different studies.
Each line is one published result; the experiments were not run side by side.
Target: Phosphatidylinositol 5-phosphate 4-kinase type-2 beta (PIP4K2B, Homo sapiens, UniProt P78356)
Sequence (P78356 1-416, as in one of the studies): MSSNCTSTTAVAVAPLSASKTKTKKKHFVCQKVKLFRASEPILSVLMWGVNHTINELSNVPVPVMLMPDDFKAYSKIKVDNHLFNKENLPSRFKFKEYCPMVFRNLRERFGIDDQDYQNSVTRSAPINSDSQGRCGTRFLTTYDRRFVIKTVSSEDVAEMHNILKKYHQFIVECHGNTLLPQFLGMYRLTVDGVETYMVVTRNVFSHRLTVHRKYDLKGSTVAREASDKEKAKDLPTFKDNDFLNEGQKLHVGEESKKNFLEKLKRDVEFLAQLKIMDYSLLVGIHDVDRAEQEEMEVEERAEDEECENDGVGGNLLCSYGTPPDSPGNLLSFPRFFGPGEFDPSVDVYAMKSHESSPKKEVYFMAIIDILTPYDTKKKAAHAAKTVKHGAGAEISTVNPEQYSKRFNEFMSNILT

The remaining binding of `O=C(c1ccc(Nc2ncc(Cl)c(-c3ccc(Cl)s3)n2)cc1)N1CCC(N2CCCC2)CC1` is reported as 1.9% (binding; competition with immobilised ligand; 1 µM).
For `CN(C)c1nccc(-c2cnn3ncccc23)n1`, the remaining binding was 100% (binding; 1 µM).
With `O=C(NCC1CCOCC1)c1n[nH]cc1NC(=O)c1c(F)cccc1F` the remaining binding was 100% (binding; competition with immobilised ligand; 1 µM).
For `CC1CCCN1c1nccc(-c2cnn3ncccc23)n1` (stereo not drawn), the remaining binding was 100% (binding; 1 µM).
`FC(F)(F)Oc1cccc(-c2cnc3ccc(-c4ccncc4)nn23)c1` has a remaining binding of 100% (cell-free assay; competition with immobilised ligand; 5 µM).
With `CN(C)c1ncc(F)c(-c2cnn3ncccc23)n1` the remaining binding was 100% (binding; 1 µM).
For `COc1cnc(Nc2cccc(S(N)(=O)=O)c2)nc1N1CCN(c2ccccc2)CC1`, the remaining binding was 100% (binding; competition with immobilised ligand; 1 µM).
With `Cc1cc(C)c(-n2ccn3nc(-c4cccnc4)cc23)cc1NC(=O)c1cc(C#N)cc(S(F)(F)(F)(F)F)c1` the remaining binding was 52.2% (cell-free assay; competition with immobilised ligand; 0.1 µM).
`N[C@H]1CCN(c2nccc(-c3cnn4ncccc34)n2)C1` has a remaining binding of 100% (binding; 1 µM).
`CCOCCn1cc(C(=O)Nc2ccc(-n3nc(-c4cccnc4)cc3C(F)(F)F)cn2)ccc1=O` has a remaining binding of 68% (cell-free assay; competition with immobilised ligand; 1 µM).
`COc1cc(Nc2nccc(-c3cnn4nc(OC)ccc34)n2)cc(C(F)(F)F)c1` gave a remaining binding of 50% (binding; competition with immobilised ligand; 1 µM).
The remaining binding of `C=CC(=O)N1CCC(C(=O)NCC(=O)N2CCN(c3nc(-c4cnc(N)nc4C(F)F)nc(N4CCOCC4)n3)CC2)CC1` is reported as 99% (binding; competition with immobilised ligand; 1 µM).
`COc1ccc2c(c1)O[C@H](c1ccc(OC)c(OC)c1)C[C@@H]2NC(=O)C1(c2ccc3c(c2)OC(F)(F)O3)CC1` gave a remaining binding of 80% (cell-free assay; competition with immobilised ligand; 1 µM).
With `Cc1cnc(Nc2ccc(C(=O)N3CCC(N4CCCC4)CC3)cc2)nc1-c1cc2ccccc2s1` the remaining binding was 8.8% (binding; competition with immobilised ligand; 1 µM).
With `CC(=O)c1c(NS(C)(=O)=O)c2cc(-c3ccc(Cl)cc3)c(-c3ccc(Cl)cc3Cl)nc2n(C)c1=O` the remaining binding was 65% (cell-free assay; competition with immobilised ligand; 1 µM).
The remaining binding of `CN(CCCC(F)(F)F)c1nccc(-c2cnn3ncccc23)n1` is reported as 57% (binding; 1 µM).
The remaining binding of `NS(=O)(=O)c1cc(NC(=O)Cc2ccccc2)ccc1Oc1cccc(Cl)c1` is reported as 89% (cell-free assay; competition with immobilised ligand; 1 µM).
The remaining binding of `CNC(=O)[C@@H]1CC[C@@H](n2c(-c3ccc4cnccc4c3)nc3ccc(C(=O)NCc4cccc(C(N)=O)c4)cc32)C1` is reported as 99% (binding; competition with immobilised ligand; 1 µM).
`C[C@@H](c1ccc(-n2cnc3c(N)ncnc32)cc1)N1CCc2nn(C)c(Cc3ccccc3)c2C1=O` has a remaining binding of 69% (binding; competition with immobilised ligand; 0.1 µM).
`Cc1cnn2ncc(-c3ccnc(N(C)C)n3)c2c1` has a remaining binding of 47% (binding; 1 µM).
For `CNCc1ccccc1-c1csc([C@H](C)Nc2nc(C)nc3cc(OC)c(OC)cc23)c1`, the remaining binding was 100% (cell-free assay; competition with immobilised ligand; 1 µM).
With `O=C(c1ccc(Nc2ncc(Cl)c(-c3cc4ccccc4s3)n2)cc1)N1CCC(N2CCCC2)CC1` the remaining binding was 7.1% (binding; competition with immobilised ligand; 1 µM).
For `C[C@@]1(Cc2ccc(C#N)cc2)C(=O)N(c2cc(Cl)cc(Cl)c2)c2ncc(C(=O)NC3(c4nc(C5CCC5)no4)CC3)n21`, the remaining binding was 97% (cell-free assay; competition with immobilised ligand; 1 µM).
`c1cncc(-c2cccc(Nc3nccc(NC4CCCCC4)n3)c2)c1` has a remaining binding of 27% (binding; competition with immobilised ligand; 10 µM).
